Results published in ChEMBL document CHEMBL1139283, “Synthesis and biological activity of 1,4-dihydrobenzothiopyrano[4,3-c]pyrazole derivatives, novel pro-apoptotic mitochondrial targeted agents” (Bioorg Med Chem, 2009).
pIC50: −log10 of the molar value. Active and inactive are the calls of the source. The calls are words filed in the database; no cut-off is given here.

Key:
HL-60 = assay: Cytotoxicity against human HL60 cells after 72 hrs by trypan blue assay; type: functional, cell-based; conditions: HL-60, 72 h
Procedure, shortened: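 HL-60 cells kept in RPMI 1640 with 15% heat-inactivated FCS plus antibiotics, 37 °C, 5% CO2. 4×10^4 cells/well seeded, 24 h, then a range of concentrations added to complete medium for 72 h. Cell number counted by trypan blue; IC50 is the concentration giving 50% fewer cells than control cultures.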

HeLa [1] = assay: Cytotoxicity against human HeLa cells after 72 hrs by trypan blue assay; type: functional, cell-based
Procedure, shortened: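 HeLa cells kept in Ham's F-12 with 10% heat-inactivated FCS plus antibiotics, 37 °C, 5% CO2. 4×10^4 cells/well seeded, 24 h, medium renewed, then a range of concentrations added for 72 h. Viability by trypan blue; IC50 is the concentration giving 50% fewer cells than control.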

Salmonidae = assay: Binding affinity to Salmon testes DNA assessed as drug-DNA complex formation by linear flow dichroism method
Procedure, shortened: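 Salmon testes DNA at 1.6×10^-3 M in ETN buffer (10 mM Tris, 10 mM NaCl, 1 mM EDTA, pH 7). DNA concentration set from extinction coefficient 6600 M(p)-1 cm-1 at 260 nm. Linear dichroism spectra recorded at 25 °C at [drug]/[DNA] = 0.00 and 0.08.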

Rattus norvegicus [2] = species: Rattus norvegicus; assay: Increase in hydrogen peroxide production in rat liver mitochondria assessed per mg of protein at 50 uM in presence of CA2+; type: functional
Procedure, shortened: (§1)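 Rat liver mitochondria, 1 mg protein/mL, 20 °C, standard succinate/rotenone medium pH 7.4 with 30 μM Ca2+ unless omitted. Agent 50 μM. H2O2 measured fluorometrically by the scopoletin method, expressed per mg protein; mean ± SD of four independent experiments.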

Rattus norvegicus [3] = species: Rattus norvegicus; assay: Decrease in mitochondrial sulfydryl groups in rat liver mitochondria at 50 uM in presence of Ca2+; type: functional
Procedure, shortened: (§2)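 Rat liver mitochondria (1 mg protein/mL) at 20 °C in 250 mM sucrose, 10 mM Hepes pH 7.4, 5 mM succinate, 1.25 μM rotenone with 30 μM Ca2+ unless omitted. Agent 50 μM; DTE 2 mM where present. Protein thiol oxidation measured; mean ± SD of four independent experiments.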

HeLa [4] = assay: Induction of apoptosis in human HeLa cells assessed as dead cell count at 50 uM treated for 48 hrs before Annexin-V-FITC PI staining by flow cytometry; type: functional
HeLa [5] = assay: Induction of apoptosis in human HeLa cells assessed as late stage apoptotic cell count at 50 uM using Annexin-V-FITC PI stain by flow cytometry; type: functional
Procedure, shortened: (§3)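 Near-confluent HeLa cells exposed to 50 μM agent for 0, 24 or 48 h at 37 °C. About 5×10^5 cells in binding buffer (10 mM Hepes pH 7.5, 140 mM NaCl, 2.5 mM CaCl2) stained with 1 μg/ml Annexin V-FITC and 1 μg/ml PI, 10 min at room temperature in the dark. Flow cytometry; mean of three independent experiments.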

HeLa [6] = assay: Induction of DNA fragmentation in human HeLa cells at 100 uM after 24 hrs in presence of cyclosporin A; type: functional, cell-based
Procedure, shortened: (§4)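 HeLa cells (5×10^5) grown 24 h at 37 °C, optionally pretreated 30 min at 37 °C with 5 μM CsA. Medium renewed, agent added at 100 μM for 24 h. Extracted DNA in TE buffer run on 0.8% agarose gel in TBE, pH 8.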

HeLa [7] = assay: Induction of apoptosis in human HeLa cells assessed as dead cell count at 50 uM treated for 24 hrs before Annexin-V-FITC PI staining by flow cytometry; type: functional
Rattus norvegicus [8] = species: Rattus norvegicus; assay: Induction of apoptosis inducing factor release in rat liver mitochondria at 50 uM by Western blotting in presence of cyclosporin A; type: functional
Procedure, shortened: (§5)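 Rat liver mitochondria (1 mg protein/mL) incubated 15 min at 20 °C in standard medium with 30 μM Ca2+ unless omitted. Agent 50 μM, CsA 1 μM. Supernatant after 13,000 g, 10 min, 4 °C, concentrated and run on SDS-PAGE (15% for cyt c, 10% for AIF). Western blot with anti-cyt c and anti-AIF antibodies.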

Rattus norvegicus [9] = species: Rattus norvegicus; assay: Effect on mitochondrial swelling in rat liver mitochondria assessed as complete collapse of electrical membrane potential at 50 uM in presence of cyclosporin A; type: functional
Rattus norvegicus [10] = species: Rattus norvegicus; assay: Decrease in mitochondrial sulfydryl groups in rat liver mitochondria at 50 uM in presence of DTE; type: functional; procedure, shortened: as §2
HeLa [11] = assay: Induction of apoptosis in human HeLa cells assessed as non apoptotic cell count at 50 uM using Annexin-V-FITC PI stain by flow cytometry; type: functional; procedure, shortened: as §3
Rattus norvegicus [12] = species: Rattus norvegicus; assay: Induction of apoptosis inducing factor release in rat liver mitochondria at 50 uM by Western blotting in presence of Ca2+; type: functional; procedure, shortened: as §5
HeLa [13] = assay: Induction of apoptosis in human HeLa cells assessed as late stage apoptotic cell count at 50 uM treated for 48 hrs before Annexin-V-FITC PI staining by flow cytometry; type: functional; procedure, shortened: as §3
HeLa [14] = assay: Induction of apoptosis in human HeLa cells assessed as non apoptotic cell count at 50 uM treated for 48 hrs before Annexin-V-FITC PI staining by flow cytometry; type: functional; procedure, shortened: as §3
HeLa [15] = assay: Induction of DNA fragmentation in human HeLa cells at 100 uM after 24 hrs; type: functional, cell-based; procedure, shortened: as §4
HeLa [16] = assay: Induction of mitochondrial membrane depolarization in human HeLa cells at 50 uM after 24 hrs by FL2 staining; type: functional
Procedure, shortened: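 Near-confluent HeLa cells given 50 μM agent in DMSO for 24 h at 37 °C; JC-1 added at […] final for the last 10 min. Positive control 20 μM H2O2 for 24 h. After cold PBS wash, flow cytometry with 488 nm excitation; monomers at 530 nm, aggregates (FL2) at 585/650 nm. At least 10,000 events; one of four experiments.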

Rattus norvegicus [17] = species: Rattus norvegicus; assay: Effect on mitochondrial swelling in rat liver mitochondria assessed as complete collapse of electrical membrane potential at 50 uM in presence of bongkrekic acid; type: functional
HeLa [18] = assay: Induction of apoptosis in human HeLa cells assessed as dead cell count at 50 uM using Annexin-V-FITC PI stain by flow cytometry; type: functional
Rattus norvegicus [19] = species: Rattus norvegicus; assay: Decrease in mitochondrial sulfydryl groups in rat liver mitochondria at 50 uM; type: functional; design: scale not given: the % may be the effect or the level left; procedure, shortened: as §2
HeLa [20] = assay: Induction of apoptosis in human HeLa cells assessed as early stage apoptotic cell count at 50 uM treated for 24 hrs before Annexin-V-FITC PI staining by flow cytometry; type: functional; procedure, shortened: as §3
HeLa [21] = assay: Induction of apoptosis in human HeLa cells assessed as late stage apoptotic cell count at 50 uM treated for 24 hrs before Annexin-V-FITC PI staining by flow cytometry; type: functional; procedure, shortened: as §3
HeLa [22] = assay: Induction of apoptosis in human HeLa cells assessed as early stage apoptotic cell count at 50 uM using Annexin-V-FITC PI stain by flow cytometry; type: functional; procedure, shortened: as §3
Rattus norvegicus [23] = species: Rattus norvegicus; assay: Increase in hydrogen peroxide production in rat liver mitochondria assessed per mg of protein at 50 uM; type: functional; procedure, shortened: as §1
HeLa [24] = assay: Induction of apoptosis in human HeLa cells assessed as non apoptotic cell count at 50 uM treated for 24 hrs before Annexin-V-FITC PI staining by flow cytometry; type: functional; procedure, shortened: as §3
HeLa [25] = assay: Induction of apoptosis in human HeLa cells assessed as early stage apoptotic cell count at 50 uM treated for 48 hrs before Annexin-V-FITC PI staining by flow cytometry; type: functional; procedure, shortened: as §3
Rattus norvegicus [26] = species: Rattus norvegicus; assay: Effect on mitochondrial swelling in rat liver mitochondria assessed as complete collapse of electrical membrane potential at 50 uM in presence of N-ethylmaleimide; type: functional
Rattus norvegicus [27] = species: Rattus norvegicus; assay: Effect on mitochondrial swelling in rat liver mitochondria assessed as complete collapse of electrical membrane potential at 50 uM in presence of ADP; type: functional
Rattus norvegicus [28] = species: Rattus norvegicus; assay: Induction of cytochrome c release in rat liver mitochondria at 50 uM by Western blotting in presence of cyclosporin A; type: functional; procedure, shortened: as §5
Rattus norvegicus [29] = species: Rattus norvegicus; assay: Induction of cytochrome c release in rat liver mitochondria at 50 uM by Western blotting in presence of Ca2+; type: functional; procedure, shortened: as §5
Rattus norvegicus [30] = species: Rattus norvegicus; assay: Effect on mitochondrial swelling in rat liver mitochondria assessed as complete collapse of electrical membrane potential at 50 uM; type: functional
Rattus norvegicus [31] = species: Rattus norvegicus; assay: Effect on mitochondrial swelling in rat liver mitochondria assessed as complete collapse of electrical membrane potential at 50 uM in presence of Ca2+; type: functional
HeLa [32] = assay: Cytotoxicity against human HeLa cells assessed as viable cells at 6 uM after 72 hrs by trypan blue assay in presence of cyclosporin A; type: functional; conditions: read-out: Activity
Procedure, shortened: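 HeLa cells seeded, after 24 h pretreated 30 min with 2 μM CsA. Medium renewed, 6 μM agent added, 72 h. Viable cells counted by trypan blue and expressed as percent of control culture cell number.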

Clc1ccc2c(c1)SCc1cnn(-c3ccccc3)c1-2
pIC50 (HL-60): < 4.70 | pIC50 (HeLa [1]): < 4.70

COc1ccc2c(c1)SCc1cnn(-c3ccccc3)c1-2
pIC50 (HL-60): 4.90 | Activity (Salmonidae): inactive | pIC50 (HeLa [1]): 4.76

Clc1ccc(-n2ncc3c2-c2ccc(Cl)cc2SC3)cc1
pIC50 (HL-60): < 4.70 | pIC50 (HeLa [1]): < 4.70

Clc1ccc2c(c1)SCc1cn[nH]c1-2
pIC50 (HL-60): < 4.70 | pIC50 (HeLa [1]): < 4.70

COc1ccc(-n2ncc3c2-c2ccc(OC)cc2SC3)cc1
pIC50 (HL-60): 5.18 | Activity (Salmonidae): inactive | pIC50 (HeLa [1]): 4.75

COc1ccc2c(c1)SCc1cn(-c3ccc(Cl)cc3)nc1-2
pIC50 (HL-60): < 4.70 | pIC50 (HeLa [1]): < 4.70

COc1ccc2c(c1)SCc1cnc(-c3ccccc3)nc1-2
pIC50 (HL-60): 5.15

COc1ccc2c(c1)SCc1cnn(-c3ccc(Cl)cc3)c1-2
Activity (Rattus norvegicus [2]): 0.55 nmol | Activity (Rattus norvegicus [3]): 2 | Activity (HeLa [4]): 11.6% | pIC50 (HL-60): 5.42 | Activity (HeLa [5]): 1.2% | Activity (HeLa [6]): inactive | Activity (HeLa [7]): 5.4% | Activity (Rattus norvegicus [8]): inactive | Activity (Rattus norvegicus [9]): inactive | Activity (Rattus norvegicus [10]): Active | Activity (HeLa [11]): 93.4% | Activity (Rattus norvegicus [12]): Active | Activity (Salmonidae): inactive | Activity (HeLa [13]): 39% | Activity (HeLa [14]): 40.9% | Activity (HeLa [15]): Active | Activity (HeLa [16]): 39.4% | Activity (Rattus norvegicus [17]): inactive | Activity (HeLa [18]): 0.6% | Activity (Rattus norvegicus [19]): 20% | Activity (HeLa [20]): 19.7% | Activity (HeLa [21]): 28.2% | Activity (HeLa [22]): 4.8% | Activity (Rattus norvegicus [23]): 0.25 nmol | Activity (HeLa [24]): 46.7% | Activity (HeLa [25]): 8.5% | Activity (Rattus norvegicus [26]): inactive | pIC50 (HeLa [1]): 5.17 | Activity (Rattus norvegicus [27]): inactive | Activity (Rattus norvegicus [28]): inactive | Activity (Rattus norvegicus [29]): Active | Activity (Rattus norvegicus [30]): inactive | Activity (Rattus norvegicus [31]): Active | viability at 6 µM (HeLa [32]): 64%

COc1ccc(-n2ncc3c2-c2ccc(Cl)cc2SC3)cc1
pIC50 (HL-60): < 4.70 | pIC50 (HeLa [1]): < 4.70

COc1ccc(-n2cc3c(n2)-c2ccc(OC)cc2SC3)cc1
pIC50 (HL-60): < 4.70 | pIC50 (HeLa [1]): < 4.70

COc1ccc2c(c1)SCc1cn[nH]c1-2
pIC50 (HL-60): < 4.70 | pIC50 (HeLa [1]): < 4.70

COc1ccc2c(c1)SCc1cn(-c3ccccc3)nc1-2
pIC50 (HL-60): < 4.70 | pIC50 (HeLa [1]): < 4.70
